Drawing on ChEMBL document CHEMBL3994574, “Novel hamamelitannin analogues for the treatment of biofilm related MRSA infections-A scaffold hopping approach” (Eur J Med Chem, 2017), this text covers MIC, inhibition and EC50 for nine compounds.

One data set deals with Staphylococcus aureus. The experiment in a line: Growth inhibition of methicillin-resistant Staphylococcus aureus Mu50 after 20 hrs by broth microdilution method. The method, boiled down: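 MRSA Mu50 grown in Mueller-Hinton broth at 37 °C, aerobic. MIC found in triplicate in flat-bottom 96-well plates, using a procedure from earlier work. Highest concentration tested was […].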
For orientation: Broth dilution looks for growth in wells or tubes with falling amounts of substance.

Data set [1] has as its system Staphylococcus aureus subsp. aureus Mu50. The experiment in a line: Inhibition of quorum sensing system in methicillin-resistant Staphylococcus aureus Mu50 assessed as potentiation of vancomycin-mediated reduction in CFU/biofilm at 100 uM preincubated for 20 hrs followed by vancomycin addition measured after 24 hrs (reference value: 30 +/- 14%).
The test system is the same in data set [2]. The experiment in a line: Inhibition of quorum sensing system in methicillin-resistant Staphylococcus aureus Mu50 assessed as potentiation of vancomycin-mediated reduction in CFU/biofilm at 100 uM after 24 hrs (reference value: 30 +/- 14%).
The nature of data set [3]: Inhibition of quorum sensing system in methicillin-resistant Staphylococcus aureus Mu50 assessed as potentiation of vancomycin-mediated reduction in CFU/biofilm preincubated for 20 hrs followed by vancomycin addition measured after 24 hrs. More on the design: species or system Staphylococcus aureus subsp. aureus Mu50.
Data set [4] can be described thus: Inhibition of quorum sensing system in methicillin-resistant Staphylococcus aureus Mu50 assessed as potentiation of vancomycin-mediated reduction in CFU/biofilm after 24 hrs. Set-up: species or system Staphylococcus aureus subsp. aureus Mu50.

A value given as a limit tells only on which side of the number the result lay.

The term inhibition denotes the relative decrease from the control value, in per cent. What is called EC50 is the concentration that produces a half-maximal response.

Compound `O=C(NC[C@H]1CN(C(=O)c2ccccc2)CCO1)c1ccccc1Cl` came in with an MIC with Staphylococcus aureus of more than 500 µM. Moreover, the inhibition in data set [1] was -6%; in data set [2], 51%.
The like results for `O=C(NC[C@@H]1CN[C@H](CNC(=O)c2ccccc2Cl)C1)c1ccccc1` were, in that order, more than 500 µM, 62% and 47%.
In the data set with Staphylococcus aureus, `O=C(OC[C@H]1OC(O)[C@@](O)(COC(=O)c2cc(O)c(O)c(O)c2)[C@@H]1O)c1cc(O)c(O)c(O)c1` (stereo not given in full) [HAMAMELITANNIN] yielded an MIC of more than 500 µM. The inhibition in data set [1] and in data set [2] was 57% throughout. For the same compound, the EC50 is 146 µM in data set [3] and 165 µM in data set [4].
For the compound `O=C(NC[C@]1(O)CO[C@H](CNC(=O)c2ccccc2Cl)[C@H]1O)c1ccccc1`, the MIC against Staphylococcus aureus is more than 500 µM. For the same compound, the figures for the inhibition in data set [1] and in data set [2] were 88% and 92%, respectively. Also, the EC50 in data set [3] was 0.389 µM; in data set [4], 7.98 µM.
With `O=C(NC[C@@H]1C[C@H](CNC(=O)c2ccccc2Cl)CN1)c1ccccc1`, in the data set on Staphylococcus aureus, the MIC is more than 500 µM. Also, the results for the inhibition in data set [1] and in data set [2] were 54% and 50%, respectively.
As to `O=C(NC[C@H]1CN(C(=O)c2ccccc2Cl)CCO1)c1ccccc1`, in the data set with Staphylococcus aureus, the MIC was more than 500 µM. For the same compound, the inhibition in data set [1] is -7%; in data set [2] it was 41%.
Compound `O=C(NC[C@@H]1CO[C@H](CNC(=O)c2ccccc2Cl)CO1)c1ccccc1` came in with an MIC in the data set on Staphylococcus aureus of more than 500 µM. The inhibition in data set [1] amounted to 95%; in data set [2], 91%. In addition, the EC50 turned out to be 5.57 µM in data set [3] and 13.1 µM in data set [4].
As to `O=C(NC[C@@H]1O[C@H](CNC(=O)c2ccccc2Cl)[C@@H](O)[C@H]1O)c1ccccc1`, the MIC in the data set on Staphylococcus aureus is more than 500 µM. Besides, the inhibition was found to be 93% in data set [1] and 95% in data set [2]. For the same compound, the EC50 in data set [3] is 2.6 µM; in data set [4], 3.71 µM.
`O=C(NC[C@]1(O)CO[C@H](CNC(=O)c2ccccc2Cl)C1)c1ccccc1`: the MIC in the data set with Staphylococcus aureus is more than 500 µM. Besides, the inhibition is 21% in data set [1] and 65% in data set [2].
